By kcat/Km is commonly meant the turnover number divided by the Michaelis constant.

“Also recorded” adds a separate entry of the source.

We go through nine substances from paper PMC8859983 (Biomaterials science, 2020).

The test system of one data set is recombinant MT1-MMP. Put plainly: Fluorescence activation. The settings on record: for selectivity for MT1-MMP compared with MMP-2 / activation efficiency by MT1-MMP: 1 μM probe; for selectivity for MT1-MMP compared with MMP-2: 15 nM enzyme, 37 °C; for activation efficiency by MT1-MMP: 15 nM MT1-MMP, 7 min incubation at 37 °C. It counts as biochemical, human. The method in brief:
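Catalysis velocity: FRET probes at 1 μM incubated with 15 nM refolded recombinant MT1-MMP for 7 min at 37 °C. Fluorescence from substrate hydrolysis recorded at the set time.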

For data set [1], the target named is T1, recombinant human MT1-MMP (Homo sapiens, UniProt P50281). Put plainly: Enzyme kinetics of fluorogenic probes, FRET peptide cleavage assay. It counts as biochemical. Conditions: for kcat/Km: specificity constant, 15 nM refolded MT1-MMP, 37 °C, pH 8.0, mean ± SD. The method in brief: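 Refolded His-tagged human MT1-MMP catalytic/hinge construct (E. coli), 15 nM, with 0.5–4.5 μM FRET probes at 37 °C. Initial cleavage rates measured over 28 s. Km and Vmax from Michaelis–Menten fit; kcat = Vmax/[enzyme]. Mean ± SD.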

Another data set concerns HT-1080 cells. In words: Cell uptake / cell imaging of probes. It is filed as cell-based, human. The settings on record: for cell uptake: 5 μM probe, 2 h at 37 °C, FAM fluorescence, confocal imaging. The method in brief: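 HT-1080 cells in RPMI 1640 with 10% FBS, penicillin and streptomycin at 37 °C, 5% CO₂. Seeded on glass-bottom dishes overnight, then fresh medium. Incubated with 5 μM probe for 2 h at 37 °C, ± 5 μM GM6001. Washed three times with PBS, fixed 10 min in 4% paraformaldehyde, DAPI-stained, then imaged for FAM fluorescence.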

The subject of data set [2] is HT-1080 tumor. In words: Optical in vivo imaging after intratumoral injection. Set-up: species or system BALB/c nude mice. Conditions: 50 nmol intratumoral, IVIS; for fluorescence in the tumor site: 0.5–6 h post injection. The method in brief:
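Subcutaneous HT-1080 xenografts in nude mice; four groups (n = 3) with similar tumor size. Probe or control given intratumorally at 50 nmol. IVIS imaging of FAM (Ex/Em 492/518 nm) at 0.5, 1, 2, 4.5 and 6 h under 2.5% isoflurane in oxygen (1.5 L min⁻¹). Radiant efficiency quantified at tumor site.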

In data set [3] the test system is HT-1080 tumor. Put plainly: Ex vivo tumor imaging and biodistribution after intravenous injection. It is filed as in vivo, BALB/c nude mice. Conditions: for fluorescence intensity / accumulation in the tumors: tumor cryosections 4.5 h post injection, n = 3 per group. The method in brief:
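BALB/c nude mice (4 weeks old) given 1×10⁶ HT-1080 cells in PBS subcutaneously, right flank. At tumor volume ~0.5–1 cm³, four groups (n = 3) received 50 nmol probe by tail-vein injection. Tumors harvested 4.5 h later, cryosectioned, stained with DiI (membrane) and DAPI (nuclei), and examined by fluorescence microscopy.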

Another data set relates to HUVEC cells. Put plainly: MTT cell cytotoxicity assay. It is filed as cell-based, human. The settings on record: 10 μM to 100 μM, 48 h, Fig. S2. The method in brief:
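HUVEC seeded at 4×10³–5×10³ cells/well and incubated 12 h. Then exposed to test compound at 10–100 μM for 48 h. MTT (5 mg mL⁻¹ stock in PBS) added for 4 h, formazan dissolved in DMSO, absorbance read at 490 nm.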

Data set [4] concerns the target T1, recombinant human MT1-MMP. Put plainly: Effect of binding peptide on catalysis of P-1 by MT1-MMP. It is filed as biochemical. Conditions: binding peptide 0.47 μM to 640 μM, pre-incubated with MT1-MMP. The method in brief: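 His-tagged human MT1-MMP catalytic plus hinge domains (Tyr112–Ile318) expressed in E. coli BL21(DE3)pLysS. Purified on Ni-NTA in urea and refolded by gradient dialysis. Enzyme pre-incubated with binding peptide (0.47–640 μM) before cleavage of FRET peptide substrate. Ex 328/Em 393 nm.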

Regarding “(Mca)-PLGL-(Dpa)-AR-HWKHLHNTKTFL [Probe P-2]”, the “probe concentration above which substrate inhibition of MT1-MMP was induced” value with recombinant MT1-MMP (data not included) is “higher than 1.5 μM”.
Turning to “(Mca)-PLGL-(Dpa)-AR-(PEG)12-HWKHLHNTKTFL [Probe P-5]”, the “selectivity for MT1-MMP compared with MMP-2” value (from here on “selectivity for MT1-MMP”) in the data set with recombinant MT1-MMP is listed as “significantly higher activation folds when incubated with MT1-MMP than with MMP-2”. Further, in data set [1] (MT1-MMP), the “fold decreased Km value compared with control probe P-1” value worked out at 5.4 fold, the “fold enhanced hydrolysis rate (kcat) compared with control probe P-1” value is on record as 2.5 fold and the “fold specificity (kcat/Km) to MT1-MMP compared with control probe P-1” value is approximately 14 fold. Further, the kcat/Km in data set [1] was 6150 ± 440 M⁻¹ s⁻¹.
Take “(FAM)-PLGLK-(Dabcyl)-AR-HWKHLHNTKTFL [Probe P-9]”: the “cell uptake” value in the data set on HT-1080 cells is on record as “higher cell uptake than P-8”. Besides, in the data set on recombinant MT1-MMP, the “activation efficiency by MT1-MMP” value is reported as “lower activation efficiency than P-7; also recorded: lower activation efficiency by MT1-MMP than P-8” and the “selectivity for MT1-MMP” value was “higher selectivity for MT1-MMP compared with MMP-2”. For the same substance, in the data set with recombinant MT1-MMP (data not included), the “substrate inhibition of MT1-MMP” value is “induced the substrate inhibition of MT1-MMP at higher concentrations”. Further, the “fluorescence in the tumor site” value in the data set on HT-1080 tumor [2] is listed as “hardly detected”.
Consider “(Mca)-PLGL-(Dpa)-AR-NH2 [Probe P-1, reference compound]”, for which the kcat/Km in data set [1] came to 450 ± 30 M⁻¹ s⁻¹.
On to (FAM)-PLGLK-(Dabcyl)-AR-NH2 [Probe P-8], for which, in the data set on recombinant MT1-MMP, the “activation efficiency by MT1-MMP” value is listed as “lower activation efficiency than P-7” and the “selectivity for MT1-MMP” value is “higher selectivity for MT1-MMP compared with MMP-2”. The “substrate inhibition of MT1-MMP” value with recombinant MT1-MMP (data not included) was “induced the substrate inhibition of MT1-MMP at higher concentrations”. For the same substance, the “fluorescence intensity / accumulation in the tumors” value in the data set on HT-1080 tumor [3] (50 nmol i.v.) was “weaker fluorescence intensities”. The “fluorescence in the tumor site” value in the data set on HT-1080 tumor [2] is “hardly detected”.
With “(FAM)-PLGLK-(Dabcyl)-AR-(PEG)12-HWKHLHNTKTFL [Probe P-7]”, in the data set with HT-1080 cells, the “cell uptake” value was “much higher cell uptake compared with the control cells MCF-7; also recorded: much higher cell uptake compared with P-8 and P-9”. In the data set on HT-1080 cells (HT-1080, 5 μM probe, GM6001 5 μM), the “cell uptake in the presence of MMP inhibitor GM6001” value is “decreased”. The “cytotoxicity” value in the data set on HUVEC cells is recorded as “low toxicity”. Moreover, the “location of the activated probe in frozen tissue slices” value with HT-1080 tumor [3] (50 nmol i.v., 4.5 h post injection) is “located in the cytosol”. In addition, the “fluorescence intensity / accumulation in the tumors” value in the data set with HT-1080 tumor [3] (50 nmol i.v.) is recorded as “strongest fluorescence intensity”. In addition, the “organs in which the probe was activated (biodistribution)” value in the data set with HT-1080 tumor [3] (50 nmol, tail vein injection, FAM fluorescence, Fig. S3) is “predominantly in the tumor, liver, and kidney”. In addition, in data set [1] (MT1-MMP, Table S1), the “Km value compared with P-5” value is “much higher Km value of P-7 than P-5” and the “kcat value compared with P-5” value is listed as “higher kcat value than P-5”. In the data set on HT-1080 tumor [2] (Ex/Em 492/518 nm, n = 3 per group), the “time to maximum fluorescent intensity at tumor” value is given as “about 1 h”.
Take “(Mca)-PLGL-(Dpa)-AR-(PEG)24-HWKHLHNTKTFL [Probe P-6]”: the kcat/Km in data set [1] turned out to be 1110 ± 90 M⁻¹ s⁻¹.
HWKHLHNTKTFL [MT1-AF7p]: in data set [4], the “effect on the catalysis of P-1 by the recombinant MT1-MMP” value is recorded as “had no effect”.
As to “(Mca)-PLGL-(Dpa)-AR-(PEG)6-HWKHLHNTKTFL [Probe P-4]”, the kcat/Km in data set [1] amounted to 4420 ± 370 M⁻¹ s⁻¹.
